Results from ChEMBL document CHEMBL4732237, “Discovery of 4-alkoxy-2-aryl-6,7-dimethoxyquinolines as a new class of topoisomerase I inhibitors endowed with potent in vitro anticancer activity” (2021).

These compounds were tested on HL-60(TB) (assay: Growth inhibition of human HL-60(TB) cells at 10 uM incubated for 48 hrs by sulforhodamine B assay relative to control). Details: read-out: GI.
Format: functional
In short: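 NCI-60 one-dose screen: same culture, 48 h drug exposure and SRB read-out. Reported as percent growth relative to no-drug control and to time-zero cell number; 0–100 means growth inhibition, below 0 means lethality.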

**Q.** For `COc1cc2nc(-c3ccc(Cl)cc3)cc(OCCN3CCC(O)CC3)c2cc1OC`, which inhibition of growth at 10 µM is on record?
**A.** The inhibition of growth at 10 µM was 3%.

The compounds below were run on K562 (assay: Growth inhibition of human K562 cells at 10 uM incubated for 48 hrs by sulforhodamine B assay relative to control). Details: read-out: GI.
Format: functional
In short: (§1)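 NCI-60 single-dose screen. Cells were grown in RPMI 1640 with 5% FBS and 2 mM L-glutamine and plated 24 h before drug addition. Compound was added at one concentration in DMSO-derived medium and incubated for 48 h at 37 °C in 5% CO2. Read-out was SRB protein stain at 515 nm. Result is percent growth versus the no-drug control and the time-zero cell count; values below 0 indicate lethality.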

**Q.** `COc1cc2nc(-c3ccc(Cl)cc3)cc(OCCN3CCC(O)CC3)c2cc1OC` was tested. Which inhibition of growth at 10 µM did it give?
**A.** The inhibition of growth at 10 µM was 3%.

Each compound was assayed on SR (assay: Growth inhibition of human SR cells at 10 uM incubated for 48 hrs by sulforhodamine B assay relative to control). Details: read-out: GI.
Format: functional
In short: (§2)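 NCI one-dose screen. Cells grown in RPMI 1640 with 5% FBS and 2 mM L-glutamine, plated and incubated 24 h at 37 °C, 5% CO2. DMSO-dissolved drug added, then 48 h further incubation. Adherent cells fixed with cold TCA, suspension cells fixed after settling. Stained with 0.4% SRB, absorbance read at 515 nm. Reported as percent growth relative to no-drug control and time-zero cell number.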

**Q.** `COc1cc2nc(-c3ccc(Cl)cc3)cc(OCCN3CCC(O)CC3)c2cc1OC` was tested. Which inhibition of growth at 10 µM did it give?
**A.** The inhibition of growth at 10 µM was 3%.

Each compound was assayed on EKVX (assay: Growth inhibition of human EKVX cells at 10 uM incubated for 48 hrs by sulforhodamine B assay relative to control). Details: read-out: GI.
Format: functional
In short: as §1

**Q.** For `COc1cc2nc(-c3ccc(Cl)cc3)cc(OCCN3CCC(O)CC3)c2cc1OC`, which inhibition of growth at 10 µM is on record?
**A.** Its inhibition of growth at 10 µM is 3%.

These compounds were tested on HOP-62 (assay: Growth inhibition of human HOP-62 cells at 10 uM incubated for 48 hrs by sulforhodamine B assay relative to control). Details: read-out: GI.
Format: functional
In short: as §1

**Q.** How did the inhibition of growth at 10 µM turn out when `COc1cc2nc(-c3ccc(Cl)cc3)cc(OCCN3CCC(O)CC3)c2cc1OC` was run?
**A.** The inhibition of growth at 10 µM was 3%.

Each compound was assayed on HOP-92 (assay: Growth inhibition of human HOP-92 cells at 10 uM incubated for 48 hrs by sulforhodamine B assay relative to control). Details: read-out: GI.
Format: functional
In short: as §1

**Q.** Which inhibition of growth at 10 µM does the source give for `COc1cc2nc(-c3ccc(Cl)cc3)cc(OCCN3CCC(O)CC3)c2cc1OC` here?
**A.** The inhibition of growth at 10 µM was 3%.

What follows are compounds tested on NCI-H23 (assay: Growth inhibition of human NCI-H23 cells at 10 uM incubated for 48 hrs by sulforhodamine B assay relative to control). Details: read-out: GI.
Format: functional
In short: as §2

**Q.** For `COc1cc2nc(-c3ccc(Cl)cc3)cc(OCCN3CCC(O)CC3)c2cc1OC`, which inhibition of growth at 10 µM is on record?
**A.** The inhibition of growth at 10 µM was 3%.

The compounds below were run on NCI-H322M (assay: Growth inhibition of human NCI-H322M cells at 10 uM incubated for 48 hrs by sulforhodamine B assay relative to control). Details: read-out: GI.
Format: functional
In short: as §2

**Q.** `COc1cc2nc(-c3ccc(Cl)cc3)cc(OCCN3CCC(O)CC3)c2cc1OC` was tested. Which inhibition of growth at 10 µM did it give?
**A.** The inhibition of growth at 10 µM was 3%.

The compounds below were run on NCI-H460 (assay: Growth inhibition of human NCI-H460 cells at 10 uM incubated for 48 hrs by sulforhodamine B assay relative to control). Details: read-out: GI.
Format: functional
In short: as §2

**Q.** Which inhibition of growth at 10 µM does the source give for `COc1cc2nc(-c3ccc(Cl)cc3)cc(OCCN3CCC(O)CC3)c2cc1OC` here?
**A.** Its inhibition of growth at 10 µM is 3%.

Each compound was assayed on NCI-H522 (assay: Growth inhibition of human NCI-H522 cells at 10 uM incubated for 48 hrs by sulforhodamine B assay relative to control). Details: read-out: GI.
Format: functional
In short: as §2

**Q.** How did the inhibition of growth at 10 µM turn out when `COc1cc2nc(-c3ccc(Cl)cc3)cc(OCCN3CCC(O)CC3)c2cc1OC` was run?
**A.** Its inhibition of growth at 10 µM is 3%.

These compounds were tested on KM12 (assay: Growth inhibition of human KM12 cells at 10 uM incubated for 48 hrs by sulforhodamine B assay relative to control). Details: read-out: GI.
Format: functional
In short: as §1

**Q.** Which inhibition of growth at 10 µM does the source give for `COc1cc2nc(-c3ccc(Cl)cc3)cc(OCCN3CCC(O)CC3)c2cc1OC` here?
**A.** The inhibition of growth at 10 µM was 3%.

These compounds were tested on SW-620 (assay: Growth inhibition of human SW-620 cells at 10 uM incubated for 48 hrs by sulforhodamine B assay relative to control). Details: read-out: GI.
Format: functional
In short: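 NCI one-dose screen across a 59-line panel. Cells were grown in RPMI 1640 with 5% FBS and 2 mM L-glutamine, plated and pre-incubated 24 h, then exposed to drug for 48 h at 37 °C, 5% CO2. Adherent cells were fixed with cold TCA (10% final), stained with 0.4% SRB in 1% acetic acid and read at 515 nm. Result is percent growth relative to no-drug control and time-zero cell count.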

**Q.** For `COc1cc2nc(-c3ccc(Cl)cc3)cc(OCCN3CCC(O)CC3)c2cc1OC`, which inhibition of growth at 10 µM is on record?
**A.** Its inhibition of growth at 10 µM is 3%.

Each compound was assayed on SF-268 (assay: Growth inhibition of human SF-268 cells at 10 uM incubated for 48 hrs by sulforhodamine B assay relative to control). Details: read-out: GI.
Format: functional
In short: as §2

**Q.** Which inhibition of growth at 10 µM does the source give for `COc1cc2nc(-c3ccc(Cl)cc3)cc(OCCN3CCC(O)CC3)c2cc1OC` here?
**A.** The inhibition of growth at 10 µM was 3%.

What follows are compounds tested on SF-539 (assay: Growth inhibition of human SF-539 cells at 10 uM incubated for 48 hrs by sulforhodamine B assay relative to control). Details: read-out: GI.
Format: functional
In short: as §2

**Q.** `COc1cc2nc(-c3ccc(Cl)cc3)cc(OCCN3CCC(O)CC3)c2cc1OC` was tested. Which inhibition of growth at 10 µM did it give?
**A.** The inhibition of growth at 10 µM was 3%.

The compounds below were run on SNB-19 (assay: Growth inhibition of human SNB-19 cells at 10 uM incubated for 48 hrs by sulforhodamine B assay relative to control). Details: read-out: GI.
Format: functional
In short: as §2

**Q.** Which inhibition of growth at 10 µM does the source give for `COc1cc2nc(-c3ccc(Cl)cc3)cc(OCCN3CCC(O)CC3)c2cc1OC` here?
**A.** Its inhibition of growth at 10 µM is 3%.

The compounds below were run on SNB-75 (assay: Growth inhibition of human SNB-75 cells at 10 uM incubated for 48 hrs by sulforhodamine B assay relative to control). Details: read-out: GI.
Format: functional
In short: as §2

**Q.** With `COc1cc2nc(-c3ccc(Cl)cc3)cc(OCCN3CCC(O)CC3)c2cc1OC` as the compound, how does the inhibition of growth at 10 µM read?
**A.** The inhibition of growth at 10 µM was 3%.

Each compound was assayed on LOX IMVI (assay: Growth inhibition of human LOX IMVI cells at 10 uM incubated for 48 hrs by sulforhodamine B assay relative to control). Details: read-out: GI.
Format: functional
In short: as §1

**Q.** For `COc1cc2nc(-c3ccc(Cl)cc3)cc(OCCN3CCC(O)CC3)c2cc1OC`, which inhibition of growth at 10 µM is on record?
**A.** Its inhibition of growth at 10 µM is 3%.

What follows are compounds tested on Malme-3M (assay: Growth inhibition of human Malme-3M cells at 10 uM incubated for 48 hrs by sulforhodamine B assay relative to control). Details: read-out: GI.
Format: functional
In short: as §2

**Q.** How did the inhibition of growth at 10 µM turn out when `COc1cc2nc(-c3ccc(Cl)cc3)cc(OCCN3CCC(O)CC3)c2cc1OC` was run?
**A.** The inhibition of growth at 10 µM was 3%.
